Measured values published in ChEMBL document CHEMBL3120102, “Structure-based design, synthesis and biological evaluation of novel anthra[1,2-d]imidazole-6,11-dione homologues as potential antitumor agents” (2013).

Columns and labels:
Assay type in all cases: functional
[1] = system: MDA-MB-231; experiment: Cytotoxicity against human MDA-MB-231 cells assessed as cell growth at 10 uM after 48 hrs by SRB assay; conditions: MDA-MB-231, 48 h, read-out: Activity
Procedure, shortened: (§1)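 First stage of the NCI 60 human tumour cell line screen: a single dose is tested against every line. Cell growth is read as cellular protein by sulforhodamine B colorimetry after 48 h of drug exposure, with reference to a time-zero control and to untreated plates.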

[2] = system: PC-3; experiment: Cytotoxicity against human PC3 cells assessed as cell growth at 10 uM after 48 hrs by SRB assay; conditions: PC-3, 48 h, read-out: Activity; procedure, shortened: as §1
[3] = Cytotoxicity against human UO31 cells assessed as cell growth at 10 uM after 48 hrs by SRB assay; conditions: UO-31, 48 h, read-out: Activity
Procedure, shortened: (§2)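 First stage of the NCI 60 human tumour cell line screen, with each compound tested at a single dose of 10. Cellular protein measured by sulforhodamine B colorimetry after 48 h drug exposure. Growth is calculated against a time-zero cell control and against plates not exposed to drug.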

[4] = system: SN12C; experiment: Cytotoxicity against human SN12C cells assessed as cell growth at 10 uM after 48 hrs by SRB assay; conditions: read-out: Activity; procedure, shortened: as §1
[5] = system: RXF 393; experiment: Cytotoxicity against human RXF393 cells assessed as cell growth at 10 uM after 48 hrs by SRB assay; conditions: RXF 393, 48 h, read-out: Activity; procedure, shortened: as §1
[6] = system: ACHN; experiment: Cytotoxicity against human ACHN cells assessed as cell growth at 10 uM after 48 hrs by SRB assay; conditions: read-out: Activity
[7] = system: A498; experiment: Cytotoxicity against human A498 cells assessed as cell growth at 10 uM after 48 hrs by SRB assay; conditions: A498, 48 h, read-out: Activity
[8] = system: SK-OV-3; experiment: Cytotoxicity against human SKOV3 cells assessed as cell growth at 10 uM after 48 hrs by SRB assay; conditions: SK-OV-3, 48 h, read-out: Activity; procedure, shortened: as §1
[9] = Cytotoxicity against human NCI-ADR-RES cells assessed as cell growth at 10 uM after 48 hrs by SRB assay; conditions: read-out: Activity; procedure, shortened: as §1
[10] = Cytotoxicity against human OVCAR4 cells assessed as cell growth at 10 uM after 48 hrs by SRB assay; conditions: OVCAR-4, 48 h, read-out: Activity; procedure, shortened: as §1
[11] = Cytotoxicity against human OVCAR5 cells assessed as cell growth at 10 uM after 48 hrs by SRB assay; conditions: OVCAR-5, 48 h, read-out: Activity; procedure, shortened: as §1
[12] = Cytotoxicity against human UACC257 cells assessed as cell growth at 10 uM after 48 hrs by SRB assay; conditions: UACC-257, 48 h, read-out: Activity; procedure, shortened: as §2
[13] = system: SK-MEL-28; experiment: Cytotoxicity against human SK-MEL-28 cells assessed as cell growth at 10 uM after 48 hrs by SRB assay; conditions: SK-MEL-28, 48 h, read-out: Activity; procedure, shortened: as §1
[14] = system: SK-MEL-2; experiment: Cytotoxicity against human SK-MEL-2 cells assessed as cell growth at 10 uM after 48 hrs by SRB assay; conditions: SK-MEL-2, 48 h, read-out: Activity; procedure, shortened: as §1
[15] = system: LOX IMVI; experiment: Cytotoxicity against human LOXIMVI cells assessed as cell growth at 10 uM after 48 hrs by SRB assay; conditions: read-out: Activity
Procedure, shortened: (§3)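 NCI 60-cell-line screen, first stage: compound at a single dose of […] (unit as printed) for 48 h. Cellular protein was measured by sulforhodamine B colorimetry. Growth was determined using a time-zero cell control and plates not exposed to drug.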

[16] = system: SNB-75; experiment: Cytotoxicity against human SNB75 cells assessed as cell growth at 10 uM after 48 hrs by SRB assay; conditions: SNB-75, 48 h, read-out: Activity; procedure, shortened: as §2
[17] = system: U-251; experiment: Cytotoxicity against human U251 cells assessed as cell growth at 10 uM after 48 hrs by SRB assay; conditions: U-251, 48 h, read-out: Activity; procedure, shortened: as §2
[18] = system: SNB-19; experiment: Cytotoxicity against human SNB19 cells assessed as cell growth at 10 uM after 48 hrs by SRB assay; conditions: SNB-19, 48 h, read-out: Activity; procedure, shortened: as §2
[19] = system: SF-539; experiment: Cytotoxicity against human SF539 cells assessed as cell growth at 10 uM after 48 hrs by SRB assay; conditions: SF-539, 48 h, read-out: Activity; procedure, shortened: as §1
[20] = system: SF-295; experiment: Cytotoxicity against human SF295 cells assessed as cell growth at 10 uM after 48 hrs by SRB assay; conditions: SF-295, 48 h, read-out: Activity; procedure, shortened: as §1
[21] = system: SF-268; experiment: Cytotoxicity against human SF268 cells assessed as cell growth at 10 uM after 48 hrs by SRB assay; conditions: SF-268, 48 h, read-out: Activity; procedure, shortened: as §1
[22] = system: SW-620; experiment: Cytotoxicity against human SW620 cells assessed as cell growth at 10 uM after 48 hrs by SRB assay; conditions: SW-620, 48 h, read-out: Activity; procedure, shortened: as §2
[23] = system: KM12; experiment: Cytotoxicity against human KM12 cells assessed as cell growth at 10 uM after 48 hrs by SRB assay; conditions: KM12, 48 h, read-out: Activity
[24] = system: HCT-15; experiment: Cytotoxicity against human HCT15 cells assessed as cell growth at 10 uM after 48 hrs by SRB assay; conditions: HCT-15, 48 h, read-out: Activity
[25] = system: HCT-116; experiment: Cytotoxicity against human HCT116 cells assessed as cell growth at 10 uM after 48 hrs by SRB assay; conditions: HCT-116, 48 h, read-out: Activity
[26] = system: NCI-H460; experiment: Cytotoxicity against human NCI-H460 cells assessed as cell growth at 10 uM after 48 hrs by SRB assay; conditions: NCI-H460, 48 h, read-out: Activity; procedure, shortened: as §1
[27] = system: NCI-H322M; experiment: Cytotoxicity against human NCI-H322M cells assessed as cell growth at 10 uM after 48 hrs by SRB assay; conditions: read-out: Activity; procedure, shortened: as §1
[28] = system: NCI-H226; experiment: Cytotoxicity against human NCI-H226 cells assessed as cell growth at 10 uM after 48 hrs by SRB assay; conditions: NCI-H226, 48 h, read-out: Activity; procedure, shortened: as §1
[29] = system: HOP-92; experiment: Cytotoxicity against human HOP92 cells assessed as cell growth at 10 uM after 48 hrs by SRB assay; conditions: HOP-92, 48 h, read-out: Activity; procedure, shortened: as §3
[30] = system: HOP-62; experiment: Cytotoxicity against human HOP62 cells assessed as cell growth at 10 uM after 48 hrs by SRB assay; conditions: HOP-62, 48 h, read-out: Activity; procedure, shortened: as §3
[31] = system: RPMI-8226; experiment: Cytotoxicity against human RPMI8226 cells assessed as cell growth at 10 uM after 48 hrs by SRB assay; conditions: RPMI-8226, 48 h, read-out: Activity; procedure, shortened: as §1
[32] = system: MOLT-4; experiment: Cytotoxicity against human MOLT4 cells assessed as cell growth at 10 uM after 48 hrs by SRB assay; conditions: MOLT-4, 48 h, read-out: Activity; procedure, shortened: as §1
[33] = Cytotoxicity against human H1299 cells assessed as cell viability at 10 uM after 48 hrs by MTT assay; conditions: NCI-H1299, 48 h, read-out: Activity
Procedure, shortened: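 About 2×10³ H1299 cells per well were grown for 24 h at 37 °C in 5% CO2. Compound was dissolved in DMSO immediately before use, diluted in complete medium and left on cells for 48 h. MTT was then added for 4 h at 37 °C, followed by SDS/DMF lysis buffer for 16 h at 37 °C. Absorbance was read at 550 nm.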

SMILES | growth at 10 µM [1] [%] | growth at 10 µM [2] [%] | growth at 10 µM [3] [%] | growth at 10 µM [4] [%] | growth at 10 µM [5] [%] | growth at 10 µM [6] [%] | growth at 10 µM [7] [%] | growth at 10 µM [8] [%] | growth at 10 µM [9] [%] | growth at 10 µM [10] [%] | growth at 10 µM [11] [%] | growth at 10 µM [12] [%] | growth at 10 µM [13] [%] | growth at 10 µM [14] [%] | growth at 10 µM [15] [%] | growth at 10 µM [16] [%] | growth at 10 µM [17] [%] | growth at 10 µM [18] [%] | growth at 10 µM [19] [%] | growth at 10 µM [20] [%] | also measured
CN(C)CCCSc1nc2ccc3c(c2[nH]1)C(=O)c1ccccc1C3=O | 56.2 | 36.7 | 25.5 | 37.7 | 38.4 | 24.3 | 76.2 | 32.4 | 54.3 | 29.7 | 87.9 | 114 | 102 | 80 | 28.6 | 50.5 | 74.1 | 79.7 | 57.5 | 76 | growth at 10 µM [21]: 53.1%; growth at 10 µM [22]: 26.4%; growth at 10 µM [23]: 20.4%; growth at 10 µM [24]: 36.3%; growth at 10 µM [25]: 27.6%; growth at 10 µM [26]: 23.2%; growth at 10 µM [27]: 70.8%; growth at 10 µM [28]: 74.1%; growth at 10 µM [29]: 16%; growth at 10 µM [30]: 52%; growth at 10 µM [31]: -13.7%; growth at 10 µM [32]: -2.9%; viability at 10 µM [33]: 79%
O=C1c2ccccc2C(=O)c2c1ccc1nc3n(c21)CCS3 | 94 | 93.9 | 45.8 | 74.9 | 46.5 | 59.4 | 73.7 | 87.4 | 84.1 | 89.3 | 105 | 80.6 | 109 | 99.9 | 65.9 | 95.6 | 72.5 | 74.5 | 74.1 | 78.6 | growth at 10 µM [21]: 56.1%; growth at 10 µM [22]: 69.3%; growth at 10 µM [23]: 84.9%; growth at 10 µM [24]: 57.1%; growth at 10 µM [25]: 68.4%; growth at 10 µM [26]: 59.5%; growth at 10 µM [27]: 72.1%; growth at 10 µM [28]: 80.5%; growth at 10 µM [29]: 88.7%; growth at 10 µM [30]: 85.3%; growth at 10 µM [31]: 71.7%; growth at 10 µM [32]: 58.4%; viability at 10 µM [33]: 128%
CCCSc1nc2ccc3c(c2[nH]1)C(=O)c1ccccc1C3=O | 26.4 | 66.8 | 24.5 | 80.4 | 20.1 | 27.2 | 57.3 | 38.9 | 50.2 | 42.2 | 99.7 | 86.3 | 92.6 | 79.3 | 62.6 | -9.55 | 63 | 92 | 24 | 37.2 | growth at 10 µM [21]: 47.8%; growth at 10 µM [22]: 104%; growth at 10 µM [23]: 55.2%; growth at 10 µM [24]: 67.7%; growth at 10 µM [25]: 47.7%; growth at 10 µM [26]: 68.1%; growth at 10 µM [27]: 76%; growth at 10 µM [28]: 50.2%; growth at 10 µM [29]: 17.2%; growth at 10 µM [30]: 59.1%; growth at 10 µM [31]: 71.8%; growth at 10 µM [32]: 68.1%; viability at 10 µM [33]: 78%
